Laboratory results published in ChEMBL document CHEMBL4371052, “Diarylcarbonates are a new class of deubiquitinating enzyme inhibitor” (Bioorg Med Chem Lett, 2019).
Activity calls are given as the source filed them. The rule behind the calls is not given here.

Tests used:
[1] = biological target: 26S proteasome (Homo sapiens) (UniProt Q99460+P49721+P20618+P28074+P28062+P28065+P28072+O00487+P25786+P25787+P25788+P25789+P28066+P60900+O14818+Q8TAA3+P40306+A5LHX3+P49720+P28070+Q99436+Q16186+P35998+P62191+P43686+P62333+P17980+P62195+Q13200+O43242+O00232+O00231+Q15008+P51665+Q9UNM6+P55036+P48556+P60896); experiment: Inhibition of 26S proteasome in HEK293T cells expressing GFP-fused Ub G76V mutant assessed as increase in GFP fluorescence; type: cell-based
Summary of the method: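 HEK 293T cells expressing G76V Ub-GFP, a fusion uncleavable by DUBs that reports ubiquitin-proteasome flux, treated with compound. GFP fluorescence was the read-out, with bortezomib as proteasome-inhibitor reference.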

K562 = experiment: Cell cycle arrest in human K562 cells assessed as increase in accumulation at G1-phase after 24 hrs by propidium iodide staining based flow cytometry; type: functional
Summary of the method: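 K562 cells exposed to compound for 24 h, then analysed for cell cycle by FACS. Sub-G1 cells were counted as apoptotic, with the G1 fraction reported separately.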

[2] = biological target: Ubiquitin carboxyl-terminal hydrolase 7 (Homo sapiens) (UniProt Q93009); experiment: Inhibition of recombinant His6-tagged USP7 catalytic domain (unknown origin) using Ub-AMC as substrate by fluorescence assay; details: TDE = time-dependent effect
Chain of Ubiquitin carboxyl-terminal hydrolase 7 (Homo sapiens) (Q93009 whole entry, looked up, the tested form may be a part): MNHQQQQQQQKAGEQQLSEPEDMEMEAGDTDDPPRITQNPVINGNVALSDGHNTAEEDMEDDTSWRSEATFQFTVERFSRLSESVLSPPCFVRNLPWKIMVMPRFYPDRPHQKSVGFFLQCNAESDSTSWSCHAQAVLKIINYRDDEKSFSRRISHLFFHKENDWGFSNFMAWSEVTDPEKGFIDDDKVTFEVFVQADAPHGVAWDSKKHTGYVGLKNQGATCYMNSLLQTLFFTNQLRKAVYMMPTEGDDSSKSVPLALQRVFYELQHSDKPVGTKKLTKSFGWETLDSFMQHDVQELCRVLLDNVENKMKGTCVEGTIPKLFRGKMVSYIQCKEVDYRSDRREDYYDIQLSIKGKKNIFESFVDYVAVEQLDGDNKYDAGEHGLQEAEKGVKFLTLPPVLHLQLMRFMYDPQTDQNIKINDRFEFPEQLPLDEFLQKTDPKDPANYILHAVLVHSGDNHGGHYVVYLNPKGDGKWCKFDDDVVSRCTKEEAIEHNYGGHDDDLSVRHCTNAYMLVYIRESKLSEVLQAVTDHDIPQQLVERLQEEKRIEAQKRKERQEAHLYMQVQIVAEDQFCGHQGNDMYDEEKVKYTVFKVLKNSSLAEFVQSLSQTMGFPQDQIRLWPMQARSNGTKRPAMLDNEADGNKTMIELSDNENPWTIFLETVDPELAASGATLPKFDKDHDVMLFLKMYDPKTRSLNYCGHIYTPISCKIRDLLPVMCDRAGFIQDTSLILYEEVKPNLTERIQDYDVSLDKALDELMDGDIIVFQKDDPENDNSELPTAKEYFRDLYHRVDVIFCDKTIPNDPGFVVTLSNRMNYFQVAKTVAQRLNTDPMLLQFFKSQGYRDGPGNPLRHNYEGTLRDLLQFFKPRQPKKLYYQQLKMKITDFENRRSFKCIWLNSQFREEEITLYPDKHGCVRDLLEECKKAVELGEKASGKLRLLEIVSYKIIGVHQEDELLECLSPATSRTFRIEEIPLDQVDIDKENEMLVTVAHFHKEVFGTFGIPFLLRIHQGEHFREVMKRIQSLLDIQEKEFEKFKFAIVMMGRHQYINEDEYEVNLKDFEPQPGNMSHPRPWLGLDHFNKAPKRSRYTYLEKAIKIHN

[3] = biological target: Ubiquitin carboxyl-terminal hydrolase 7 (Homo sapiens) (UniProt Q93009); experiment: Inhibition of USP7 in HEK293T cell lysates at 25 uM using HA-tagged vinyl-sulfone as substrate preincubated for 19 to 60 mins followed by substrate addition and measured after 19 to 25 mins by Western blot analysis; type: subcellular; details: Lysate

- inhibition [1]: inactive
- inhibition [2]: Tde
- inhibition [3]: Active
Compound: NCc1ccc(OC(=O)Oc2ccc3ccccc3c2)cc1
- Activity (K562): Dose-dependent effect
